# Assay results: ChEMBL document CHEMBL4270636, “5'-Chloro-2,2'-dihydroxychalcone and related flavanoids as treatments for prostate cancer” (Eur J Med Chem, 2018)
# Activity calls are given as the source filed them. The calls are words filed in the database; no cut-off is given here.
# Tests used:
# PC-3 [1] = experiment: Cell cycle arrest in human PC3 cells assessed as accumulation at G2/M phase at 200 nM after 24 hrs by propidium iodide staining based flow cytometry; format: functional
# Androgen receptor = biological target: T1, Androgen receptor (Homo sapiens, UniProt P10275); experiment: Antagonist activity at AR in human LNCAP cells assessed as reduction in DHT-induced transcriptional activation after 24 hrs by luciferase reporter gene assay; format: cell-based
# T1 sequence (P10275 whole entry): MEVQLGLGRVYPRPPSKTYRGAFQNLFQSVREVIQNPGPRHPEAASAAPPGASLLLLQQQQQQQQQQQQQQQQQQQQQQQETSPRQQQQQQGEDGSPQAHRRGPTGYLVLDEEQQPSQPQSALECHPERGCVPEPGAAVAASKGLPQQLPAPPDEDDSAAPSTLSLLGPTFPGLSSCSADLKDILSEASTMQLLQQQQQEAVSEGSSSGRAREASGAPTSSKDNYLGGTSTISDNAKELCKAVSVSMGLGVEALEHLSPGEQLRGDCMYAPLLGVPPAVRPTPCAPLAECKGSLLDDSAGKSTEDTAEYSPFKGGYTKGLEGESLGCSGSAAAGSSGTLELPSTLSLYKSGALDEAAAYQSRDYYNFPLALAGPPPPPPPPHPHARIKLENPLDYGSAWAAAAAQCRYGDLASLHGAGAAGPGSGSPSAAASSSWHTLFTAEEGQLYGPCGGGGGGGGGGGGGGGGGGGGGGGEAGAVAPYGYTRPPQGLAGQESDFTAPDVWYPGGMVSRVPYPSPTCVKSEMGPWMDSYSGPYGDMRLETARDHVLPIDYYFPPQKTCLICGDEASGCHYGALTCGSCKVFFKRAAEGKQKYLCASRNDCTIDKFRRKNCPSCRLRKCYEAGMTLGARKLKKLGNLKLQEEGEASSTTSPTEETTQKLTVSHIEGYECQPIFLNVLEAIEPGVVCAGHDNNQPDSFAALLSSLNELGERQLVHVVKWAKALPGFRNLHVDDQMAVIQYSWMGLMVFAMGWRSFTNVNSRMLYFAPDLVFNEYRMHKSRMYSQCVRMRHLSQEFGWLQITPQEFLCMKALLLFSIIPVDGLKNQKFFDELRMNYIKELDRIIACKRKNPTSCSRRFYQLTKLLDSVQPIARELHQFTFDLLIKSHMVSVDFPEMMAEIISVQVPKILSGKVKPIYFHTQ
# LNCaP [2] = experiment: Antiproliferative activity against human LNCAP cells assessed as reduction in cell growth treated every 2 days for 4 days by hemocytometry; format: functional, cell-based
# PC-3 [3] = experiment: Antiproliferative activity against human PC3 cells assessed as reduction in cell growth treated every 2 days for 4 days by hemocytometry; format: functional, cell-based
# DU-145 = experiment: Antiproliferative activity against human DU145 cells assessed as reduction in cell growth treated every 2 days for 4 days by hemocytometry; format: functional, cell-based
# [4] = biological target: T2, Androgen receptor (Homo sapiens) (UniProt P10275); experiment: Antagonist activity at AR (unknown origin) expressed in human PC3 cells assessed as reduction in DHT-induced transcriptional activation at 3 to 10 uM after 24 hrs by luciferase reporter gene assay; format: cell-based
# T2 sequence (whole entry): T1 sequence (P10275 whole entry)
# Outline: (§1)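 PC-3 cells (AR-negative) co-transfected with wild-type or AR-V7 expression vector plus PSA promoter-luciferase reporter (pGL3PSAp-5.8, 0.5 ug/well); seeded 50,000/well, transfected after 24 h, treated with compounds ± 1 nM DHT for 24 h from 24 h post-transfection; lysed cells read for luciferase activity by luminometer.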
# [5] = tested on: Androgen receptor (Homo sapiens), P10275 [UNDEFINED MUTATION]; experiment: Antagonist activity at AR V7 mutant (unknown origin) expressed in human PC3 cells assessed as reduction in DHT-induced transcriptional activation after 24 hrs by luciferase reporter gene assay; format: cell-based; outline: as §1
# LNCaP [6] = experiment: Antiproliferative activity against human LNCAP cells assessed as reduction in cell growth at 10 uM treated every 2 days for 4 days by hemocytometry; format: functional, cell-based
# [7] = biological target: T2, Androgen receptor (Homo sapiens); experiment: Antagonist activity at AR in human LNCAP cells assessed as reduction in DHT-induced cell growth at 1 to 3 uM treated for every 2 days for 4 days by hemocytometry; format: cell-based
# Homo sapiens [8] = species: Homo sapiens; experiment: Antiproliferative activity against human LNCaP-SF cells assessed as reduction in cell growth at 10 uM treated every 2 days for 4 days by hemocytometry; format: functional, cell-based
# Outline: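 LNCaP-SF castration-resistant subline cultured 4 days with compound at stated concentrations, with or without 0.1 nM DHT; growth assessed by cell counting.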
# [9] = Antiproliferative activity against human PC3-TxR cells assessed as reduction in cell growth treated every 2 days for 4 days by hemocytometry; format: functional, cell-based
# [10] = Antiproliferative activity against human PC3/TxR/CxR cells assessed as reduction in cell growth treated every 2 days for 4 days by hemocytometry; format: functional, cell-based
# [11] = Antiproliferative activity against human DU145-TxR cells assessed as reduction in cell growth treated every 2 days for 4 days by hemocytometry; format: functional, cell-based
# [12] = Antiproliferative activity against human DU145/TxR/CxR cells assessed as reduction in cell growth treated every 2 days for 4 days by hemocytometry; format: functional, cell-based; details: DU-145
# A549 [13] = experiment: Antiproliferative activity against human A549 cells assessed as reduction in cell growth after 72 hrs by sulforhodamine B assay; details: A549, 72 h
# MDA-MB-231 = experiment: Antiproliferative activity against human MDA-MB-231 cells assessed as reduction in cell growth after 72 hrs by sulforhodamine B assay; format: functional, cell-based; details: MDA-MB-231, 72 h
# MCF7 = experiment: Antiproliferative activity against human MCF7 cells assessed as reduction in cell growth after 72 hrs by sulforhodamine B assay; details: MCF7, 72 h
# KB = experiment: Antiproliferative activity against human KB cells assessed as reduction in cell growth after 72 hrs by sulforhodamine B assay
# [14] = Antiproliferative activity against human KBVIN cells assessed as reduction in cell growth after 72 hrs by sulforhodamine B assay; format: functional, cell-based
# PC-3 [15] = experiment: Cell cycle arrest in human PC3 cells assessed as accumulation at Sub-G1 phase at 2 times IC50 after 24 to 48 hrs by propidium iodide staining based flow cytometry; format: functional
# A549 [16] = experiment: Cell cycle arrest in human A549 cells assessed as accumulation at G2/M phase at 3 times IC50 after 24 to 48 hrs by propidium iodide staining based flow cytometry; format: functional
# A549 [17] = experiment: Cell cycle arrest in human A549 cells assessed as accumulation at Sub-G1 phase at 3 times IC50 after 24 to 48 hrs by propidium iodide staining based flow cytometry; format: functional
# PC-3 [18] = experiment: Antitumor activity against human PC3 cells xenografted in C.B-17 SCID mouse assessed as tumor growth inhibition at 30 mg/kg, ip administered every 4 days measured during compound dosing; format: functional, organism-based
# Outline: (§2)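 Male C.B-17 scid mice (purchased at 7 weeks) given 2.0×10⁶ PC-3 cells in 50% matrigel subcutaneously on dorsal side at 8 weeks; at ~50 mm³ tumor, randomized into groups of 5, dosing from second day at 30 mg/kg i.p. every 4 days; tumor volume and body weight followed; mean ± SD.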
# [19] = tested on: Androgen receptor (Homo sapiens), P10275 [UNDEFINED MUTATION]; details: at 3 to 10 µM
# A549 [20] = experiment: Cell cycle arrest in human A549 cells assessed as accumulation at G1 phase at 3 times IC50 after 24 to 48 hrs by propidium iodide staining based flow cytometry; format: functional
# Homo sapiens [21] = species: Homo sapiens; experiment: Induction of microtubule depolymerization in human PC3 cells at 2 times IC50 after 24 hrs by […] microscopic analysis; format: cell-based
# Mus musculus = experiment: Toxicity in C.B-17 SCID mouse xenografted with human PC3 cells assessed as body weight loss at 30 mg/kg, ip administered every 4 days; format: organism-based; details: in vivo, 96 h; outline: as §2
compound,measurement,setting,value
COc1ccc(/C=C\c2cc(OC)c(OC)c(OC)c2)cc1O,Activity,PC-3 [1],Active
O=C1CC(c2ccccc2O)Oc2ccc(O)cc21 (stereo not given),IC50,Androgen receptor,2.73 µM
CC(C)Oc1ccccc1/C=C/C(=O)c1cc(Br)ccc1O,IC50,Androgen receptor,< 1 µM
same,IC50,LNCaP [2],4.2 µM
same,IC50,PC-3 [3],4.16 µM
same,IC50,DU-145,5.03 µM
COc1ccccc1/C=C/C(=O)c1cc(Br)ccc1O,IC50,Androgen receptor,< 1 µM
same,inhibition,[4],Active
same,inhibition,[5],Dose-dependent effect
same,Activity,LNCaP [6],Active
same,Activity,[7],Active
same,IC50,LNCaP [2],4.96 µM
same,IC50,PC-3 [3],1.84 µM
same,IC50,DU-145,6.13 µM
same,Activity,Homo sapiens [8],Active
same,IC50,[9],3.76 µM
same,IC50,[10],3.73 µM
same,IC50,[11],4.47 µM
same,IC50,[12],5.16 µM
same,IC50,A549 [13],8.5 µM
same,IC50,MDA-MB-231,9.7 µM
same,IC50,MCF7,14.1 µM
same,IC50,KB,16.2 µM
same,IC50,[14],11.1 µM
same,Activity,PC-3 [15],Active
same,Activity,A549 [16],Active
same,Activity,A549 [17],inactive
same,TGI,PC-3 [18],inactive
CC(=O)O[C@H]1C(=O)[C@@]2(C)[C@H]([C@H](OC(=O)c3ccccc3)[C@]3(O)C[C@H](OC(=O)[C@H](O)[C@@H](NC(=O)c4ccccc4)c4ccccc4)C(C)=C1C3(C)C)[C@]1(OC(C)=O)CO[C@@H]1C[C@@H]2O [PACLITAXEL],IC50,MDA-MB-231,0.0096 µM
same,IC50,[14],1.73 µM
O=C(/C=C/c1ccc(O)cc1)c1cc(Cl)ccc1O,IC50,Androgen receptor,5.92 µM
COCOc1ccccc1/C=C/C(=O)c1cc(F)ccc1O,IC50,Androgen receptor,> 10 µM
O=C1CC(c2ccccc2O)Oc2cc(O)cc(O)c21 (stereo not given),IC50,Androgen receptor,> 10 µM
COc1ccccc1/C=C/C(=O)c1cc(F)ccc1O,IC50,Androgen receptor,5.01 µM
COc1ccccc1/C=C/C(=O)c1cc(I)ccc1O,IC50,Androgen receptor,1.72 µM
O=C1CC(c2ccccc2O)Oc2ccc(Br)cc21 (stereo not given),IC50,Androgen receptor,1.77 µM
O=C1CC(c2ccccc2O)Oc2ccccc21 (stereo not given) [2'-HYDROXY-FLAVANONE],IC50,Androgen receptor,< 1 µM
same,inhibition,[4],Active
same,Activity,LNCaP [6],Active
same,Activity,[7],Active
same,IC50,LNCaP [2],5.45 µM
same,IC50,PC-3 [3],2.56 µM
same,IC50,DU-145,4.11 µM
same,Activity,Homo sapiens [8],Active
same,inhibition,[19],inactive
O=C(/C=C/c1ccccc1)c1cc(Cl)ccc1O,IC50,Androgen receptor,1.51 µM
O=C1CC(c2ccccc2O)Oc2ccc(I)cc21 (stereo not given),IC50,Androgen receptor,4.26 µM
COc1cc(/C=C/C(=O)c2cc(Cl)ccc2O)ccc1O,IC50,Androgen receptor,5.95 µM
O=C(/C=C/c1ccccc1O)c1cc(Cl)ccc1O,IC50,Androgen receptor,< 1 µM
same,inhibition,[4],Active
same,inhibition,[5],Dose-dependent effect
same,Activity,LNCaP [6],Active
same,Activity,[7],Active
same,IC50,LNCaP [2],3.52 µM
same,IC50,PC-3 [3],1.52 µM
same,IC50,DU-145,4.5 µM
same,Activity,Homo sapiens [8],Active
same,IC50,[9],< 3 µM
same,IC50,[10],4.07 µM
same,IC50,[11],7.43 µM
same,IC50,[12],5.32 µM
same,IC50,A549 [13],9.1 µM
same,IC50,MDA-MB-231,5.1 µM
same,IC50,MCF7,4.9 µM
same,IC50,KB,5 µM
same,IC50,[14],4.9 µM
same,Activity,PC-3 [15],Active
same,Activity,A549 [20],Active
same,Activity,A549 [17],inactive
same,Activity,Homo sapiens [21],Active
same,TGI,PC-3 [18],Active
same,Activity,Mus musculus,Non-Toxic
O=C1CC(c2ccccc2O)Oc2c(Br)cc(Br)cc21 (stereo not given),IC50,Androgen receptor,3.57 µM
O=C(/C=C/c1ccc2c(c1)OCO2)c1cc(Cl)ccc1O,IC50,Androgen receptor,4.36 µM
O=C(/C=C/c1ccccc1O)c1cc(Br)cc(Br)c1O,IC50,Androgen receptor,2.87 µM
CCOc1ccccc1/C=C/C(=O)c1cc(Br)ccc1O,IC50,Androgen receptor,5.27 µM
CNC(=O)c1ccc(N2C(=S)N(c3ccc(C#N)c(C(F)(F)F)c3)C(=O)C2(C)C)cc1F,Activity,LNCaP [6],inactive
COc1ccc(/C=C/C(=O)c2cc(Cl)ccc2O)cc1OC,IC50,Androgen receptor,5.25 µM
COc1ccc(O)c(C(=O)/C=C/c2ccccc2OC)c1,IC50,Androgen receptor,< 1 µM
same,IC50,LNCaP [2],7.25 µM
same,IC50,PC-3 [3],7.33 µM
same,IC50,DU-145,> 10 µM
CCCOc1ccccc1/C=C/C(=O)c1cc(Br)ccc1O,IC50,Androgen receptor,3.96 µM
COc1ccc2c(c1)OC(c1ccccc1O)CC2=O (stereo not given),IC50,Androgen receptor,> 10 µM
COc1ccc2oc(-c3ccccc3OC)cc(=O)c2c1,IC50,Androgen receptor,6.19 µM
O=c1cc(-c2ccccc2O)oc2ccccc12,IC50,Androgen receptor,< 1 µM
same,IC50,LNCaP [2],> 10 µM
O=C1CC(c2ccccc2O)Oc2ccc(Cl)cc21 (stereo not given),IC50,Androgen receptor,1.68 µM
O=C1CC(c2ccccc2O)Oc2cc(O)ccc21 (stereo not given),IC50,Androgen receptor,> 10 µM
COc1ccc2c(c1)C(=O)CC(c1ccccc1OC)O2 (stereo not given),IC50,Androgen receptor,> 10 µM
O=C(/C=C/c1ccccc1O)c1cc(F)ccc1O,IC50,Androgen receptor,1.42 µM
O=C(/C=C/c1ccccc1O)c1cc(I)ccc1O,IC50,Androgen receptor,1.64 µM
COc1ccccc1/C=C/C(=O)c1cc(Cl)ccc1O,IC50,Androgen receptor,> 10 µM
COc1ccccc1/C=C/C(=O)c1ccccc1O,IC50,Androgen receptor,3.5 µM
O=C(/C=C/c1ccccc1O)c1cc(Br)ccc1O,IC50,Androgen receptor,8.69 µM
